{
  "source": "ChEMBL document CHEMBL1146595",
  "about": "“Constituents from the leaves of Phellodendron amurense var. wilsonii and their bioactivity” (J Nat Prod, 2003)",
  "note": "pIC50: −log10 of the molar value.",
  "data": [
    {"test_system": "Radical scavenging activity", "assay": "Antioxidant activity assessed as DPPH free radical scavenging activity", "type": "functional", "procedure,_shortened": "(§1)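 Radical-scavenging assay run by previously reported methods. Percent inhibition was recorded after a 30 min incubation.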", "values": [
      {"compound": "CC(C)(O)CCc1c(O[C@@H]2O[C@H](CO)[C@@H](O)[C@H](O)[C@H]2O)cc(O)c2c(=O)c(O)c(-c3ccc(O)cc3)oc12", "note": "[AMURENSIN]", "pIC50": 4.05},
      {"compound": "VITAMIN E", "pIC50": 5.08},
      {"compound": "O=c1c(O[C@@H]2O[C@H](CO)[C@@H](O)[C@H](O)[C@H]2O)c(-c2ccc(O)c(O)c2)oc2cc(O)cc(O)c12", "note": "[ISOQUERCETIN]", "pIC50": 4.49}
    ]},
    {"biological_target": "T1, Tyrosinase (Homo sapiens) (UniProt P14679)", "T1 sequence (whole entry)": "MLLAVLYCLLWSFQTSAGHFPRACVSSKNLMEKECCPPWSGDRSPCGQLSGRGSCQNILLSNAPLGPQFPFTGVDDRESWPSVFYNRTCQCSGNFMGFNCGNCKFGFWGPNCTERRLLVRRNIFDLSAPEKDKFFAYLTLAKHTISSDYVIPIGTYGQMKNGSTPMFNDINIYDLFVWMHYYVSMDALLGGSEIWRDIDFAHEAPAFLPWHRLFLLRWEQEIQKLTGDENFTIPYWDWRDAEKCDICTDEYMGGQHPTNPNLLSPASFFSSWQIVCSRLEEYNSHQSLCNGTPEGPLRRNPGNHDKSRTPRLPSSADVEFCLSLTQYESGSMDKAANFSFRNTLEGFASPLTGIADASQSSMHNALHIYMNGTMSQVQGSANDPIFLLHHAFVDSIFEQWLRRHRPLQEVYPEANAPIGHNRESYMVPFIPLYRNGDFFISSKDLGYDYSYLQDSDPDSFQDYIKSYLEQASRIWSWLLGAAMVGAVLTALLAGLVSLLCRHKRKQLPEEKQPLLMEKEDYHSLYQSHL", "assay": "Inhibition of tyrosinase at 333 uM", "units": {"inhibition": "%"}, "values": [
      {"compound": "CC(C)(O)CCc1c(O[C@@H]2O[C@H](CO)[C@@H](O)[C@H](O)[C@H]2O)cc(O)c2c(=O)c(O)c(-c3ccc(O)cc3)oc12", "note": "[AMURENSIN]", "inhibition": 15.4},
      {"compound": "CC1(C)O[C@H]2CC(=O)OC[C@]23[C@H]2CC[C@@]4(C)[C@H](c5ccoc5)OC(=O)[C@H]5O[C@]54[C@]2(C)C(=O)C[C@@H]13", "inhibition": 3.6},
      {"compound": "C=C(C)[C@@H]1CC[C@]2(C)CC[C@]3(C)[C@H](CC[C@@H]4[C@@]5(C)CCC(=O)C(C)(C)[C@@H]5CC[C@]43C)[C@@H]12", "inhibition": -2.4},
      {"compound": "CC[C@H](CC[C@@H](C)[C@H]1CC[C@H]2[C@@H]3CC=C4C[C@@H](O)CC[C@]4(C)[C@H]3CC[C@]12C)C(C)C", "inhibition": 14.3}
    ]},
    {"test_system": "Radical scavenging activity", "assay": "Antioxidant activity assessed as DPPH free radical scavenging activity at 250 uM", "type": "functional", "procedure,_shortened": "as §1", "units": {"inhibition": "%"}, "values": [
      {"compound": "O=c1c(O[C@@H]2O[C@H](CO)[C@@H](O)[C@H](O)[C@H]2O)c(-c2ccc(O)cc2)oc2cc(O)cc(O)c12", "inhibition": 5.7},
      {"compound": "CC(C)=CCc1c(O)cc(O)c2c1O[C@@H](c1ccc(O)cc1)[C@@H](O)C2=O", "inhibition": 20.9},
      {"compound": "CC(C)=CCc1c(O[C@@H]2O[C@H](CO)[C@@H](O)[C@H](O)[C@H]2O)cc(O)c2c1O[C@H](c1ccc(O)cc1)[C@@H](O)C2=O", "inhibition": 34.6},
      {"compound": "O=c1c(O[C@@H]2O[C@H](CO)[C@H](O)[C@H](O)[C@H]2O)c(-c2ccc(O)cc2)oc2cc(O)cc(O)c12", "inhibition": 4.5}
    ]}
  ]
}
